MEKK2 mut-MEK5 = signal of MEK5 binding to mutant human MEKK2 PB1 domain. bead flow cytometry, Alexa488-MEK5 binding to MEKK2 mutant. percent response, % at 10 µM. 290,000 tested, 0.35% active. AID 1530; in the data active means percent response above about 24%, passing the limit was not always enough
UBC13 polyUb = blocks human UBC13 polyubiquitin chain formation. TR-FRET. 330,000 tested, 0.47% active. inhibition, % at 20 µM. P61088; in the data active means inhibition above about 45%, passing the limit was not always enough
Target sequence (P61088 whole entry, looked up): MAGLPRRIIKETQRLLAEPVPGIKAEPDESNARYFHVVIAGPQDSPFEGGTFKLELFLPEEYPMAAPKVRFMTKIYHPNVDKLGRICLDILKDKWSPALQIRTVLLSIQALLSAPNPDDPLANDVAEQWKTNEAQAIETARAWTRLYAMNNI
MEKK3 PB1 HTS = MEKK3-MEK5 PB1 interaction, increase or decrease. bead-based flow cytometry, Alexa488-MEK5 binding to MEKK3; actives lie on both sides; 0 = blocked by unlabeled MEK5, 100 = vehicle. 290,000 tested, 1.4% active. binding response (% of control), % at 10 µM. AID 1529. Q99759;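 active means binding response more than 3 SD above or below the average of its plate-row segment, actives on both sides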;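 further: Alexa488 bead fluorescence after subtracting the streptavidin-only scavenger bead signal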
MEKK2wt PB1 HTS = raises or lowers MEK5 binding to wildtype human MEKK2 PB1 domain; Q9Y2U5; bead flow cytometry, Alexa488-MEK5 binding to MEKK2 WT; actives lie on both sides; binding response (% of control), % at 10 µM; 290,000 tested, 1.1% active; AID 1531; in the data active means binding response below about 67% or above about 130%
Pemphigus Ab inh = inhibitors of pemphigus antibody binding to human desmoglein-3. DSG3-coupled beads, scFv-anti-DSG3-GFP binding, flow cytometry; active compounds read low. binding (percent of control), % at 10 µM. 310,000 tested, 0.48% active. AID 588358;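 active means binding more than 3 SD below its plate's average and above zero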;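 further: hits lower antibody fragment binding to DSG3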
Apaf-1 inh = human Apaf-1 inhibition | O14727 | reconstituted apoptosome caspase-3 activity, DEVD-Rh110 fluorescence | inhibition, % at 20 µM | 330,000 tested, 0.71% active; active means inhibition of at least 40% at 20 µM;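 further: plate controls were DMSO wells for no effect and DEVD-CHO caspase inhibitor wells for full effect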
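Material: cell-free apoptosome with Apaf-1, procaspase-3 and caspase-9; Buffer or medium: Hepes pH 7.5 with detergent and BSA; Reagent: cytochrome c trigger plus (Z-DEVD)2-Rh110 caspase-3 substrate; Times: compound with Apaf-1, dATP, procaspase-3 30 min, then 50 min reaction, room temperature; Technique: Rh110 fluorescence intensity.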
MEKK2wt confirm = raises or lowers MEK5 binding to wildtype human MEKK2, retest; shares compounds with MEKK3 PB1 HTS; bead flow cytometry, Alexa488-MEK5 binding to MEKK2 WT; actives lie on both sides; binding response (% of control), % at 10 µM; 5,900 tested, 2.4% active; in the data active means binding response below about 16% or above about 210%; inactive means in between
MEKK2mut-MEK5 = signal of MEK5 binding to mutant human MEKK2, retest | shares compounds with MEKK3 PB1 HTS | bead flow cytometry, Alexa488-MEK5 binding to MEKK2 mutant | percent response, % at 10 µM | 5,900 tested, 2% active; in the data active means percent response mostly above about 71%, no sharp cut-off; inactive means mostly below about 38%;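 further: higher means compound restores mutant binding toward wildtype level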
MEKK3 confirm = MEKK3-MEK5 PB1 inhibition, single concentration confirmation; shares compounds with MEKK3 PB1 HTS; bead flow cytometry, Alexa488-MEK5 binding to MEKK3; active compounds read low; binding response (% of control), % at 10 µM; 5,900 tested, 1.8% active;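 active means binding response below 72% of control, or above a set upper limit, though filed actives all read lower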;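 further: 100% = DMSO only wells and 0% = binding blocked by excess unlabeled MEK5; lower values mean stronger disruption of MEK5 binding to MEKK3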
An asterisk follows results filed as active; x = no result given; [ ] = dose if it differs, or a comment. The list is not random: actives were taken first. Their share in the collection is about 3.2%.

SMILES | MEKK2 mut-MEK5 | UBC13 polyUb | MEKK3 PB1 HTS | MEKK2wt PB1 HTS | Pemphigus Ab inh | Apaf-1 inh | MEKK2wt confirm | MEKK2mut-MEK5 | MEKK3 confirm
Cc1ccc(N(C(=O)c2cc3ccccc3oc2=O)C2C=CS(=O)(=O)C2)cc1 (stereo not drawn) | 10 | 10 | 103 | 106 | 97 | -10 | x | x | x
Cn1c(C(=O)NCCN2CCOCC2)cc2c(=O)n(C)c3ccccc3c21 | 1 | 14 | 99 | 96 | 110 | 1 | x | x | x
O=C1CCCc2c1sc1nc3n(c(=O)c21)CCCCC3 | 14 | -5 | 114 | 139* | 102 | -3 | 97 | -3 | 100
Fc1ccc(-n2c(-c3cccs3)nc3nc4ccccc4nc32)cc1 | 0 | 24 | 134* | 100 | 119 | -1 | 99 | 0 | 100
O=C(CN1C(=O)/C(=C/c2cccc(Br)c2)SC1=S)N1CCCC1 | 1 | -7 | 153* | 112 | 103 | 19 | 100 | 0 | 97
CC(=O)Nc1ccc(C(=O)OCC(=O)Nc2c(C)n(C)n(-c3ccccc3)c2=O)cc1 | x | 3 | x | x | x | 0 | x | x | x
O=Cc1ccc(OCc2cn(CC(=O)c3ccc(O)cc3)nn2)cc1 | x | x | x | x | 111 | x | x | x | x
O=C(O)c1ccccc1-c1ccccc1C(=O)NCc1ccccc1Cl | 16 | 6 | 105 | 111 | 112 | -4 | x | x | x
CCN(c1ccccc1)S(=O)(=O)c1cc(NC(=O)Nc2ccccc2C#N)ccc1Cl | 0 | -4 | 133* | 108 | 132 | 13 | 106 | 3 | 102
Cc1c(C(=O)Nc2ccc(Cl)cc2)c2ccccn2c1C(=O)c1ccccc1 | 5 | 12 | 126* | 116 | 95 | 8 | 83 | -4 | 87
CCOC(=O)c1c(C)n(C)c2ccc(OC)c(NC(=O)CN3CCC(C(=O)OCC)CC3)c12 | -37 | 11 | 47*[inhibitor] | 55 | x | 14 | 102 | 6 | 102
CN(C)CCCN(C(=O)c1ccc(S(=O)(=O)N2CCCC2)cc1)c1nc2c(F)cc(F)cc2s1 | x | 12 | x | x | 103 | 2 | x | x | x
COc1ccc(C2N(c3ccccc3)C(=S)N3CCCN23)cc1 (stereo not drawn) | 1 | 8 | 139* | 106 | 121 | -10 | 96 | 0 | 101
CCOc1ccc(CCNC(=O)CCS(=O)(=O)c2ccc(C)cc2)cc1OCC | 6 | 8 | 105 | 103 | 105 | 5 | x | x | x
O=C(c1cccc(S(=O)(=O)N2CCN(c3ccc(F)cc3)CC2)c1)N1CCN(c2ccccc2O)CC1 | x | x | x | x | 106 | x | x | x | x
O=C(CN(Cc1ccco1)C(=O)c1cccc(Cl)c1)Nc1c(Cl)cc(Cl)cc1Cl | 4 | -5 | 122* | 117 | x | 20 | 102 | 3 | 104
COc1ccc(-c2ccc(=O)n(Cc3ccccc3)n2)cc1 | 3 | 5 | 104 | 108 | 110 | 10 | x | x | x
COc1ccc(-c2noc(CCC(=O)NC3CCN(Cc4ccccc4)CC3)n2)cc1 | 5 | 9 | 108 | 118 | 99 | 12 | x | x | x
COc1ccc(CCNC(=O)CN2C(=O)C(=O)N(C3CCCC3)C2=O)cc1OC | x | -5 | x | x | 90 | 2 | x | x | x
O=C(c1ccccc1)c1nnc(-c2ccccc2F)o1 | -16 | -4 | 0.0*[inhibitor] | -1.0*[inhibitor] | 102 | 6 | 106 | 2 | 106
COc1ccccc1N(CC(=O)NCC1CCCO1)C(=O)CNS(=O)(=O)c1ccccc1 (stereo not drawn) | 27 | -9 | 135* | 116 | 93 | -7 | 112 | 19 | 110
O=S(=O)(NCc1ccccc1)c1ccc(NC(=S)NCc2ccco2)cc1 | 2 | 4 | 101 | 99 | 115 | 13 | x | x | x
